Test results: ChEMBL document CHEMBL1150828, “Antimalarial, cytotoxic, and antifungal alkaloids from Duguetia hadrantha” (J Nat Prod, 2001)
In brackets after ≈: the same amount, converted by molar mass. Activity calls are given as the source filed them. No cut-off for these calls is given here.

Legend:
[1] = tested on: SK-MEL; assay: Cytotoxicity against human SK-MEL cells after 2 to 7 days by neutral red assay; type: functional, cell-based
[2] = tested on: BT-549; assay: Cytotoxicity against human BT549 cells after 2 to 7 days by neutral red assay; type: functional, cell-based
[3] = tested on: SK-OV-3; assay: Cytotoxicity against human SKOV3 cells after 2 to 7 days by neutral red assay; type: functional, cell-based
[4] = tested on: KB; assay: Cytotoxicity against human KB cells after 2 to 7 days by neutral red assay; type: functional, cell-based
[5] = tested on: Candida albicans; assay: Antifungal activity against Candida albicans B311 after 48 hrs by modified well microplate assay; type: functional, organism-based; details: B311, 48 h
In short: (§1)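 ATCC strains (C. albicans B311 #90028, C. neoformans #90113, S. aureus #6535, MRSA #33591) were tested in a modified 96-well microplate protocol. […] Amphotericin B and rifampin served as positive controls and DMSO as the negative control.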

[6] = Selectivity index, ratio of IC50 of african green monkey (Cercopithecus aethiops) Vero cells to IC50 for chloroquine-resistant Plasmodium falciparum W2; type: toxicity, cell-based; details: read-out: Ratio IC50
[7] = tested on: Staphylococcus aureus; assay: Antibacterial activity against methicillin-resistant Staphylococcus aureus ATCC 33591 after 48 hrs by modified well microplate assay; type: functional, organism-based; in short: as §1
[8] = tested on: Plasmodium falciparum; assay: Antimalarial activity after 48 hrs against chloroquine-sensitive Plasmodium falciparum D6 as LDH activity by Makler method; type: functional, organism-based; details: D6, 48 h
In short: (§2)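 Parasite lactate dehydrogenase (pLDH) assay adapted from Makler, run in 96-well microplates on two P. falciparum clones, W-2 and D-6 (D-6 chloroquine-sensitive). Chloroquine and artemisinin were positive controls, with DMSO as the vehicle control.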

[9] = tested on: Staphylococcus aureus; assay: Antibacterial activity against Staphylococcus aureus ATCC 6535 after 48 hrs by modified well microplate assay; type: functional, organism-based; in short: as §1
[10] = Selectivity index, ratio of IC50 of african green monkey (Cercopithecus aethiops) Vero cells to IC50 for chloroquine-sensitive Plasmodium falciparum D6; type: toxicity, cell-based; details: read-out: Ratio IC50
[11] = tested on: Cryptococcus neoformans; assay: Antifungal activity against Cryptococcus neoformans ATCC 90113 after 48 hrs by modified well microplate assay; type: functional, organism-based; in short: as §1
[12] = tested on: Plasmodium falciparum; assay: Antimalarial activity after 48 hrs against chloroquine-resistant Plasmodium falciparum W2 as LDH activity by Makler method; type: functional, organism-based; details: W2, 48 h; in short: as §2
[13] = biological target: Intercellular adhesion molecule (ICAM-1), Integrin alpha-L/beta-2 (Homo sapiens) (UniProt P20701+P05362+P05107); assay: Inhibition of LFA1/ICAM1-mediated aggregation of TPA-stimulated human HL60 cells pretreated 10 mins before TPA challenge measured after 16 hrs of PMA addition by microscopy; type: cell-based; details: HL-60
In short: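 HL-60 cells at 1 × 10^6 cells/mL preincubated 10 min with sample, then PMA 10 ng/mL added; plates kept in CO2 incubator and aggregation scored microscopically 16 h after PMA; MIC reported; cytochalasin B, anti-LFA-1 and anti-ICAM-1 antibodies as positive controls.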

[14] = Specific index, ratio of IC50 for human HL60 cells to MIC for LFA1/ICAM1 mediated aggregation in TPA-stimulated human HL60 cells; type: functional, HL-60
In short: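 Ratio of XTT IC50 in HL-60 cells (4 h XTT-PMS read after the aggregation assay) to the microscopic aggregation MIC of PMA (10 ng/mL)-stimulated HL-60 cells scored 16 h after PMA.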

[15] = tested on: HL-60; assay: Cytotoxicity against human HL60 cells after 16 hrs by XTT/PMS assay; details: HL-60, 16 h
[16] = Specific index, ratio of IC50 for human HL60 cells to IC50 for LFA1/ICAM1-mediated CFSE-labeled TPA-stimulated human HL60 cell adhesion to ICAM1 expressing human HeLa cells
In short: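 Index = HL-60 XTT IC50 / adhesion IC50. XTT: HL-60 at 1 × 10^6 cells/mL, sample 10 min, then PMA 10 ng/mL for 16 h; then XTT 1 mg/mL with 25 µM PMS for 4 h at 37 °C, A450 (ref 630). Adhesion: CFSE-labeled HL-60 on confluent HeLa monolayers, PMA 50 ng/mL, 45 min at 37 °C; nonadherent cells washed off, remainder lysed in 1% Triton X-100, fluorescence ex 496/em 519 nm.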

[17] = biological target: Intercellular adhesion molecule (ICAM-1), Integrin alpha-L/beta-2 (Homo sapiens, UniProt P05107+P05362+P20701); assay: Inhibition of LFA1/ICAM1-mediated CFSE-labeled TPA-stimulated human HL60 cell adhesion to ICAM1 expressing human HeLa cells after 45 mins by fluorescence analysis; type: cell-based
In short: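 CFSE-labelled HL-60 cells plus sample added onto confluent ICAM-1-expressing HeLa monolayers with PMA 50 ng/mL; 45 min at 37 °C in CO2 incubator; nonadherent cells washed off, remainder lysed in 1% Triton X-100; fluorescence at ex 496/em 519 nm; anti-ICAM-1 antibody and cytochalasin B positive controls.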

[18] = tested on: Candida albicans; assay: Antifungal activity against Candida albicans B311; type: functional
[19] = Homo sapiens, BT-549, read-out: IC50
[20] = Homo sapiens, KB, read-out: IC50
[21] = Staphylococcus aureus, ATCC 33591, 48 h
[22] = Staphylococcus aureus, ATCC 33591, 48 h, read-out: IC50
[23] = Staphylococcus aureus, ATCC 6535, 48 h, read-out: IC50

Sequence of Intercellular adhesion molecule (ICAM-1), Integrin alpha-L/beta-2 (P20701 whole entry): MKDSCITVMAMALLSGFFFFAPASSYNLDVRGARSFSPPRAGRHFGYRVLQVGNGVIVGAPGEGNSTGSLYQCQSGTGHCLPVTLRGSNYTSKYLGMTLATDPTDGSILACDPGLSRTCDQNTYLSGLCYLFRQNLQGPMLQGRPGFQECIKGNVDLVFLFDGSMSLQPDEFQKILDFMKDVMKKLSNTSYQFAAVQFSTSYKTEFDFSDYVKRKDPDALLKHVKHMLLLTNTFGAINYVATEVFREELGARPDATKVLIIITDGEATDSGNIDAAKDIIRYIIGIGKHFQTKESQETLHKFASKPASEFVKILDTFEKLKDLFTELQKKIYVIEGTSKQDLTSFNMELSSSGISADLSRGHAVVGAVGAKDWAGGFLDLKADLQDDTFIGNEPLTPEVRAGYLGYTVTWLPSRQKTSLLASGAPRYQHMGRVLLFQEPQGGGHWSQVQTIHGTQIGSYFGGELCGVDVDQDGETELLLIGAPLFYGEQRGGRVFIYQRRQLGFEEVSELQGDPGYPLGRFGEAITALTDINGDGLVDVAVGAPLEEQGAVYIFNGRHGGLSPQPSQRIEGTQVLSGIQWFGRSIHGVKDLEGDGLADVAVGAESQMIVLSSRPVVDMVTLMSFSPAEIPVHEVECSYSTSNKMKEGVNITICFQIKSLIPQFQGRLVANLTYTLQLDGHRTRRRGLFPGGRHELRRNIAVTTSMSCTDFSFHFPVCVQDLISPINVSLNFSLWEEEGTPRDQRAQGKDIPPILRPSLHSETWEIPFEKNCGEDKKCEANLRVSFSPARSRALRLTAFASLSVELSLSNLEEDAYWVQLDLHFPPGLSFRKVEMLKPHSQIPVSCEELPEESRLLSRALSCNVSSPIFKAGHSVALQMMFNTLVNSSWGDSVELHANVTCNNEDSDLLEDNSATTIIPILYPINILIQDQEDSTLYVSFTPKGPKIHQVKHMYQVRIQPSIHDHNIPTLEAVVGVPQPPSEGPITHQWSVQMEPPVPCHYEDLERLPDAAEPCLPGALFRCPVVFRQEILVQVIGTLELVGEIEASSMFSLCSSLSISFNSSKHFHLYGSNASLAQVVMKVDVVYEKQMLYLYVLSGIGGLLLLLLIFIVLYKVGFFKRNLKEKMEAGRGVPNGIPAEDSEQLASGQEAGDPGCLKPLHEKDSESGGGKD
Sequence of Intercellular adhesion molecule (ICAM-1), Integrin alpha-L/beta-2 (P05362 whole entry): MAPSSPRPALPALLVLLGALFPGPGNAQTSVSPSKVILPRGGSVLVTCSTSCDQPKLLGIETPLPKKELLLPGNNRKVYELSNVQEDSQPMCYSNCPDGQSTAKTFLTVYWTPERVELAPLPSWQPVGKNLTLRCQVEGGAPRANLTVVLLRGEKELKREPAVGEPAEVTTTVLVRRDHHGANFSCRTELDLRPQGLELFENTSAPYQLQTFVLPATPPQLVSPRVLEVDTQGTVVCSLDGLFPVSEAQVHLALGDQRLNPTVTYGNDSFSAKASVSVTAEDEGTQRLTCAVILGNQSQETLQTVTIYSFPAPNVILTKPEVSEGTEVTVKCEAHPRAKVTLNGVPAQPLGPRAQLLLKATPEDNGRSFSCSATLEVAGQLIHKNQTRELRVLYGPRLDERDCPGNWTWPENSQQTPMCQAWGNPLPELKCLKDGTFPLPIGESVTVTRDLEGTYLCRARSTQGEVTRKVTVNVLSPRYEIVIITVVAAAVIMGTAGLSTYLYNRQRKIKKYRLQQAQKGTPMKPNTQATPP
Sequence of Intercellular adhesion molecule (ICAM-1), Integrin alpha-L/beta-2 (P05107 whole entry): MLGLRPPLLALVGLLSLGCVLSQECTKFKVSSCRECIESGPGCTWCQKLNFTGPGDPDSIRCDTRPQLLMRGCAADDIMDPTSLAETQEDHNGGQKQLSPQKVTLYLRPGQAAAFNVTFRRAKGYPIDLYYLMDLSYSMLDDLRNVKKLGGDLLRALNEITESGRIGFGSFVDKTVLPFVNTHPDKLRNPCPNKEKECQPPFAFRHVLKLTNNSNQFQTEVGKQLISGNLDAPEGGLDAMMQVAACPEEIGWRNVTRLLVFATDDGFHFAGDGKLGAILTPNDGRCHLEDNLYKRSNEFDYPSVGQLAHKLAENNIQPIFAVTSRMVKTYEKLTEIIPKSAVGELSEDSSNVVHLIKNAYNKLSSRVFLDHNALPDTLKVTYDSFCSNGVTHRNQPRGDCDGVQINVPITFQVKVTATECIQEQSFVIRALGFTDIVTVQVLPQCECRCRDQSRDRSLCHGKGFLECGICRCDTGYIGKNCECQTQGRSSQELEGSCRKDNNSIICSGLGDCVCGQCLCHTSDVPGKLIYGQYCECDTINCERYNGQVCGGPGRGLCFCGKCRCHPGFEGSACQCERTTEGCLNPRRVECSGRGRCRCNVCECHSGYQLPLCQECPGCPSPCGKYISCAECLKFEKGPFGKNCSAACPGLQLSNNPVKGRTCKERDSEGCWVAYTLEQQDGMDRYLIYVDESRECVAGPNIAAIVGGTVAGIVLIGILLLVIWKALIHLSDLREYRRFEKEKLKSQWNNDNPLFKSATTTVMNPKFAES

| SMILES | IC50 [1] [µg/mL] | IC50 [2, 19] [µg/mL] | IC50 [3] [µg/mL] | IC50 [4, 20] [µg/mL] | IC50 [5] [µg/mL] | MIC [5] [µg/mL] | selectivity ratio [6] | IC50 [8] [µg/mL] | selectivity ratio [10] | IC50 [12] [µg/mL] | MIC [13] [µg/mL] | IC50 [15] [µg/mL] | MIC [7, 21] [µg/mL] | IC50 [7, 22] [µg/mL] | IC50 [9, 23] [µg/mL] | also measured |
| --- | --- | --- | --- | --- | --- | --- | --- | --- | --- | --- | --- | --- | --- | --- | --- | --- |
| COc1cccc2c1C(=O)c1c(O)c3c(c(O)c1C2=O)C[C@@](O)(C(=O)CO)C[C@@H]3O[C@H]1C[C@H](N)[C@H](O)[C@H](C)O1 [DOXORUBICIN] | < 1.1 | < 1.1 | < 1.1 | < 1.1 |  |  |  |  |  |  |  |  |  |  |  |  |
| O=c1[nH]cc(F)c(=O)[nH]1 [FLUOROURACIL] | 6.3 (≈ 48.4 µM) |  | > 10 | > 10 |  |  |  |  |  |  |  |  |  |  |  | IC50 ([2]; bt-549): Not Active |
| COc1ccc2c(OC)c3c4c(ccnc4c2c1)C(=O)C(=O)N3C [HADRANTHINE A] | > 10 | > 10 | > 10 |  | 4.5 (≈ 14 µM) | 20 (≈ 62.1 µM) | > 40 | 0.12 (≈ 0.372 µM) | > 40 | 0.12 (≈ 0.372 µM) |  |  |  |  |  | IC50 [7]: Not Active; MIC [7]: inactive; IC50 [9]: Not Active; MIC [9]: inactive; IC50 [11]: Not Active; MIC [11]: inactive; IC50 ([4]; kb): Not Active |
| COc1c2c3c(ccnc3c3ccccc13)C(=O)C(=O)N2 [HADRANTHINE B] | 3 (≈ 10.8 µM) | 6.6 (≈ 23.7 µM) | 3.6 (≈ 12.9 µM) | 6.4 (≈ 23 µM) |  |  |  |  |  |  | 4.2 (≈ 15.1 µM) | > 12.5 |  |  |  | Ratio IC50 [14]: 3 |
| CO[C@H]1/C=C/O[C@@]2(C)Oc3c(C)c(O)c4c(O)c(c(/C=N/N5CCN(C)CC5)c(O)c4c3C2=O)NC(=O)/C(C)=C\C=C\[C@H](C)[C@H](O)[C@@H](C)[C@@H](O)[C@@H](C)[C@H](OC(C)=O)[C@@H]1C [RIFAMPIN] |  |  |  |  |  |  |  |  |  |  |  |  | 0.312 (≈ 0.38 µM) | 0.0025 (≈ 0.00304 µM) | 0.01 (≈ 0.0122 µM) | MIC ([9]; Staphylococcus aureus, ATCC 6535, 48 h): 0.02 µg/mL (≈ 0.0243 µM) |
| O=C1c2ccccc2-c2nccc3ccnc1c23 [SAMPANGINE] | 0.37 (≈ 1.59 µM) | 6.4 (≈ 27.6 µM) | 4.1 (≈ 17.7 µM) | 5.3 (≈ 22.8 µM) | 0.15 (≈ 0.646 µM) | 0.39 (≈ 1.68 µM) | > 70 | 0.42 (≈ 1.81 µM) | > 11 | 0.068 (≈ 0.293 µM) | < 0.15 | 2 (≈ 8.61 µM) | 12.5 (≈ 53.8 µM) | 9 (≈ 38.8 µM) | 5.5 (≈ 23.7 µM) | Ratio IC50 [16]: <0.2; Ratio [14]: >13.3; IC50 [17]: > 43.1 µM; MIC ([11]; Cryptococcus neoformans, ATCC 90113, 48 h): 0.78 µg/mL (≈ 3.36 µM); IC50 ([11]; Cryptococcus neoformans, ATCC 90113, 48 h, read-out: IC50): 0.15 µg/mL (≈ 0.646 µM); MIC [18]: 1.56 µg/mL (≈ 6.72 µM) |
